Converted amounts (≈) assume the structure as drawn.
Assays:
Aspergillus flavus [1] = test: Antifungal activity against Aspergillus flavus NCIM No.524 assessed as zone of inhibition by serial plate dilution method; assay type: functional
Method in brief: (§1)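 Sabouraud agar (peptone, D-glucose, agar; pH 5.7), 20 ml per dish, lawned with a saline spore suspension from a loopful of fungus. Excess decanted, plates dried 1 h at 37 °C. Wells punched and compounds in DMSO added, DMSO as control. Triplicate plates, 37 °C for 3-4 days; inhibition-zone diameter measured.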

Staphylococcus aureus [2] = test: Antibacterial activity against Staphylococcus aureus ATTC 25923 after 16 to 18 hrs by serial plate dilution method; assay type: functional
Method in brief: (§2)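 MIC by broth serial dilution: compound serially diluted in Mueller-Hinton broth, tubes adjusted to […] with phosphate buffer. Standardized bacterial suspension inoculated, incubated 16-18 h at 37 °C. MIC read as the lowest concentration with no visible growth.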

Talaromyces marneffei [3] = test: Antifungal activity against Penicillium marneffei assessed as zone of inhibition by serial plate dilution method; assay type: functional; method in brief: as §1
Pseudomonas aeruginosa [4] = test: Antibacterial activity against Pseudomonas aeruginosa ATTC 27853 assessed as zone of inhibition after 16 to 18 hrs by serial plate dilution method; assay type: functional, ATCC27853
Method in brief: (§3)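 Agar well diffusion: 20 ml agar per dish seeded with bacterial suspension, excess decanted, dishes held 1 h at 37 °C. Wells punched, compounds in DMSO added at their MIC levels, DMSO wells as control. Zone of inhibition measured.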

Aspergillus flavus [5] = test: Antifungal activity against Aspergillus flavus NCIM No.524 by serial plate dilution method; assay type: functional
Bacillus subtilis [6] = test: Antibacterial activity against Bacillus subtilis after 16 to 18 hrs by serial plate dilution method; assay type: functional; method in brief: as §2
Aspergillus fumigatus [7] = test: Antifungal activity against Aspergillus fumigatus NCIM No.902 by serial plate dilution method; assay type: functional
[8] = tested on: Trichophyton mentagrophytes; test: Antifungal activity against Trichophyton mentagrophytes assessed as zone of inhibition by serial plate dilution method; assay type: functional; method in brief: as §1
Talaromyces marneffei [9] = test: Antifungal activity against Penicillium marneffei by serial plate dilution method; assay type: functional
Escherichia coli [10] = test: Antibacterial activity against Escherichia coli ATTC 25922 after 16 to 18 hrs by serial plate dilution method; assay type: functional; details: ATCC25922; method in brief: as §2
Staphylococcus aureus [11] = test: Antibacterial activity against Staphylococcus aureus ATTC 25923 assessed as zone of inhibition after 16 to 18 hrs by serial plate dilution method; assay type: functional; method in brief: as §3
Pseudomonas aeruginosa [12] = test: Antibacterial activity against Pseudomonas aeruginosa ATTC 27853 after 16 to 18 hrs by serial plate dilution method; assay type: functional; details: ATCC27853; method in brief: as §2
Bacillus subtilis [13] = test: Antibacterial activity against Bacillus subtilis assessed as zone of inhibition after 16 to 18 hrs by serial plate dilution method; assay type: functional; method in brief: as §3
[14] = tested on: Trichophyton mentagrophytes; test: Antifungal activity against Trichophyton mentagrophytes by serial plate dilution method; assay type: functional
Aspergillus fumigatus [15] = test: Antifungal activity against Aspergillus fumigatus NCIM No.902 assessed as zone of inhibition by serial plate dilution method; assay type: functional; method in brief: as §1
Escherichia coli [16] = test: Antibacterial activity against Escherichia coli ATTC 25922 assessed as zone of inhibition after 16 to 18 hrs by serial plate dilution method; assay type: functional, ATCC25922; method in brief: as §3

Row | Structure (SMILES) | inhibition zone (IZ) (Aspergillus flavus [1]) [mm] | MIC (Staphylococcus aureus [2]) [µg/mL] | inhibition zone (IZ) (Talaromyces marneffei [3]) [mm] | inhibition zone (IZ) (Pseudomonas aeruginosa [4]) [mm] | MIC (Aspergillus flavus [5]) [µg/mL] | MIC (Bacillus subtilis [6]) [µg/mL] | MIC (Aspergillus fumigatus [7]) [µg/mL] | inhibition zone (IZ) [8] [mm] | MIC (Talaromyces marneffei [9]) [µg/mL] | MIC (Escherichia coli [10]) [µg/mL] | inhibition zone (IZ) (Staphylococcus aureus [11]) [mm] | MIC (Pseudomonas aeruginosa [12]) [µg/mL] | inhibition zone (IZ) (Bacillus subtilis [13]) [mm] | MIC [14] [µg/mL] | inhibition zone (IZ) (Aspergillus fumigatus [15]) [mm] | inhibition zone (IZ) (Escherichia coli [16]) [mm]
1 | Clc1cc(Cl)c(Cl)c(/C=N/Nc2nc(-c3ccc(-c4ccccc4)cc3)cs2)c1 | 16 | 6.25 (≈ 13.6 µM) | 16 | <10 | 6.25 (≈ 13.6 µM) | 6.25 (≈ 13.6 µM) | 6.25 (≈ 13.6 µM) | 16 | 6.25 (≈ 13.6 µM) | 25 (≈ 54.5 µM) | 16 | 25 (≈ 54.5 µM) | 16 | 6.25 (≈ 13.6 µM) | 16 | <10
2 | O=[N+]([O-])c1ccc(-c2csc(N/N=C/c3cc(Cl)cc(Cl)c3Cl)n2)cc1 | <10 | 6.25 (≈ 14.6 µM) | <10 | <10 | 25 (≈ 58.5 µM) | 6.25 (≈ 14.6 µM) | 25 (≈ 58.5 µM) | <10 | 25 (≈ 58.5 µM) | 25 (≈ 58.5 µM) | 16 | 25 (≈ 58.5 µM) | 16 | 25 (≈ 58.5 µM) | <10 | <10
3 | Clc1ccc(-c2csc(N/N=C/c3cc(Cl)cc(Cl)c3Cl)n2)cc1 | 11 | 25 (≈ 59.9 µM) | 11 | <10 | 12.5 (≈ 30 µM) | 25 (≈ 59.9 µM) | 12.5 (≈ 30 µM) | 11 | 12.5 (≈ 30 µM) | 12.5 (≈ 30 µM) | <10 | 25 (≈ 59.9 µM) | <10 | 12.5 (≈ 30 µM) | 11 | 11
4 | Clc1cc(Cl)c(Cl)c(-c2nc(CN3CCOCC3)cs2)c1 | <10 | 12.5 (≈ 34.4 µM) | 11 | <10 | 25 (≈ 68.7 µM) | 12.5 (≈ 34.4 µM) | 25 (≈ 68.7 µM) | <10 | 12.5 (≈ 34.4 µM) | 12.5 (≈ 34.4 µM) | 11 | 25 (≈ 68.7 µM) | 11 | 25 (≈ 68.7 µM) | <10 | 11
